The record followed here is ChEMBL document CHEMBL3632593, “3-Nitrotriazole-based piperazides as potent antitrypanosomal agents” (Eur J Med Chem, 2015).

For orientation: inhibition in vivo means the share of the control response that was lost under treatment. The term IC50 denotes the point on the concentration scale where inhibition reaches its midpoint. Usually efflux ratio stands for the permeability from basolateral to apical divided by that in the opposite direction, in the common usage.

Data set [1] deals with Trypanosoma cruzi. Kind of data set: Antichagasic activity against firefly luciferase expressing trypamastigote forms of transgenic Trypanosoma cruzi Y infected in Balb/c mouse assessed as reduction in parasite level at 15 mg/kg/day, ip dosed for 10 days by luciferase reporter gene assay. It is filed as functional. The note with it: 240 h. The method, boiled down:
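Balb/c mice were infected with luciferase-expressing T. cruzi Y trypomastigotes and imaged at baseline after i.p. D-luciferin 150 mg/kg in PBS. Ratio = post-treatment / pre-treatment luciferase signal per animal; group mean ± SD.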
For orientation: In a reporter assay the amount or activity of a reporter protein is the signal.

The subject of another data set is Leishmania donovani. Nature of the data set: Antileishmanial activity against axenic amastigote forms of Leishmania donovani MHOM/ET/67/L82 assessed as inhibition of growth. It is filed as functional, organism-based. The essentials:
(§1)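 Parasite growth assay run in 96-well format per an earlier protocol. Dose–response curves were constructed, and the 50% growth-inhibitory concentration was calculated by linear regression from the sigmoidal dose–inhibition curves.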

The subject of data set [2] is Trypanosoma cruzi. Kind of data set: Antichagasic activity against amastigote forms of Trypanosoma cruzi Tulahuen C4 assessed as inhibition of growth. The data set is classed as functional, organism-based. The essentials: as §1
A short description of data set [3]: Selectivity index, ratio of IC50 for rat L6 cells to IC50 for amastigote forms of Trypanosoma cruzi Tulahuen C4.
For data set [4], the system named is Trypanosoma cruzi. Nature of the data set: Activity of histidine tagged recombinant Trypanosoma cruzi type 1 nitroreductase assessed as NADH oxidation at 100 uM by spectrophotometry method. The essentials:
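Purified recombinant T. cruzi type I nitroreductase, prepared and assayed per earlier work. Specific activity expressed as NADH oxidized per min per mg protein.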

Data set [5] relates to Trypanosoma brucei brucei. Kind of data set: Antimicrobial activity against bloodstream forms of Trypanosoma brucei brucei assessed as reduction in cell viability after 3 days by alamar blue assay. The data set is classed as functional, organism-based. The note with it: 72 h. In general terms: Resazurin is reduced to fluorescent resorufin, in cell work by metabolically active cells.

Data set [6] relates to Trypanosoma brucei brucei. Kind of data set: Antimicrobial activity against bloodstream forms of Trypanosoma brucei brucei overexpressing type I nitroreductase assessed as reduction in cell viability after 3 days by alamar blue assay in presence of tetracycline. It is filed as functional, organism-based. The note with it: 72 h.
In a further data set the test system is L6. Nature of the data set: Cytotoxicity against rat L6 cells assessed as cell viability. It is filed as cell-based.
Data set [7] in a line: Selectivity index, ratio of IC50 for rat L6 cells to IC50 for bloodstream trypomastigote forms of Trypanosoma brucei rhodesiense STIB 900.
Data set [8] deals with Trypanosoma brucei brucei. Nature of the data set: Activity of histidine tagged recombinant Trypanosoma brucei brucei type 1 nitroreductase assessed as NADH oxidation at 100 uM by spectrophotometry method. The method, boiled down: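 Purified recombinant his-tagged T. b. brucei type I nitroreductase. Each nitrotriazole substrate at 100 µM with NADH at 100 µM. NADH oxidation followed spectrophotometrically at 340 nm. Specific activity expressed as nmol NADH oxidized per min per mg enzyme.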

Data set [9] relates to Trypanosoma brucei brucei. Nature of the data set: Antimicrobial activity against bloodstream forms of Trypanosoma brucei brucei overexpressing type I nitroreductase assessed as reduction in cell viability after 3 days by alamar blue assay in absence of tetracycline. The note with it: 72 h. It is filed as functional, organism-based.
A further data set relates to Mus musculus. Nature of the data set: Toxicity in Balb/c mouse infected with firefly luciferase expressing trypamastigote forms of transgenic Trypanosoma cruzi Y at 15 mg/kg/day, ip dosed for 10 days. The data set is classed as organism-based. The settings on record: in vivo, 240 h.
Data set [10] concerns Trypanosoma brucei brucei. Nature of the data set: Ratio of IC50 for bloodstream forms of Trypanosoma brucei brucei overexpressing type I nitroreductase in absence of tetracycline to IC50 for bloodstream forms of Trypanosoma brucei brucei overexpressing type I nitroreductase in presence of tetracycline. It is filed as functional.
The subject of data set [11] is Trypanosoma brucei rhodesiense. Kind of data set: Antitrypanosomal activity against bloodstream trypomastigote forms of Trypanosoma brucei rhodesiense STIB 900 assessed as inhibition of growth. The data set is classed as functional, organism-based. The essentials: as §1
Data set [12] can be described thus: Selectivity index, ratio of IC50 for rat L6 cells to IC50 for amastigote forms of Leishmania donovani MHOM/ET/67/L82.
In another data set the target is Cytochrome P450 2C19 (Homo sapiens, UniProt P33261). Kind of data set: Inhibition of CYP2C19 in human Liver microsomes after 35 mins by LC-MS/MS method. A general note: Liver microsomes are a subcellular fraction often used to study metabolism.
Chain of Cytochrome P450 2C19 (P33261 whole entry): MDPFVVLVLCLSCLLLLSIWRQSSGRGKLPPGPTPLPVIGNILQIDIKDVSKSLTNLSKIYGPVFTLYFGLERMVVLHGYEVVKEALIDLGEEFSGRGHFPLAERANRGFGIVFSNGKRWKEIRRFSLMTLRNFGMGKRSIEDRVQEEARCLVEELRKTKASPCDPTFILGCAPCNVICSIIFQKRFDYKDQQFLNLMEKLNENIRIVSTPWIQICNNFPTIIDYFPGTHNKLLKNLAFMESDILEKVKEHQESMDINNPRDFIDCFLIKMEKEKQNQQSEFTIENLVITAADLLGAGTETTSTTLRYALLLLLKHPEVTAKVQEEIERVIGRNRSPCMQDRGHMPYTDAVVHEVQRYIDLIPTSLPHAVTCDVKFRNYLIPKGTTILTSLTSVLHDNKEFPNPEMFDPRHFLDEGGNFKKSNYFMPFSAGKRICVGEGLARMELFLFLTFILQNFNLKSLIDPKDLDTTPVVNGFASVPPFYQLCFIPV
The target of another data set is Cytochrome P450 2D6 (Homo sapiens, UniProt P10635). Nature of the data set: Inhibition of CYP2D6 in human Liver microsomes after 5 mins by LC-MS/MS method.
Chain of Cytochrome P450 2D6 (P10635 whole entry): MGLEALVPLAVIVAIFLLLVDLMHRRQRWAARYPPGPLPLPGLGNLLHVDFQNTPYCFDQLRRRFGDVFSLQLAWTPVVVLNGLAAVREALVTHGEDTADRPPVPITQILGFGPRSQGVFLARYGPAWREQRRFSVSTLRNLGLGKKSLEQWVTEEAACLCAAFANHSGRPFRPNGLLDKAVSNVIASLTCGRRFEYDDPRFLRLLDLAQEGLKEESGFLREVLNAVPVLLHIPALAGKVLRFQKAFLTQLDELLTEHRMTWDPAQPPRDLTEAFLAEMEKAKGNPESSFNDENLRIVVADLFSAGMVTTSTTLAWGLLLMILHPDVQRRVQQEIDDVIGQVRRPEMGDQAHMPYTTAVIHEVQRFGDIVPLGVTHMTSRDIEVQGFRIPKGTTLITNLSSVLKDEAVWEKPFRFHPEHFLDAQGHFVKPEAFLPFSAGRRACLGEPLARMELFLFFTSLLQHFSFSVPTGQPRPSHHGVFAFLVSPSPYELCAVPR
In another data set the target is Cytochrome P450 3A4 (Homo sapiens, UniProt P08684). Kind of data set: Inhibition of CYP3A4 in human Liver microsomes after 5 mins by LC-MS/MS method.
Chain of Cytochrome P450 3A4 (P08684 whole entry): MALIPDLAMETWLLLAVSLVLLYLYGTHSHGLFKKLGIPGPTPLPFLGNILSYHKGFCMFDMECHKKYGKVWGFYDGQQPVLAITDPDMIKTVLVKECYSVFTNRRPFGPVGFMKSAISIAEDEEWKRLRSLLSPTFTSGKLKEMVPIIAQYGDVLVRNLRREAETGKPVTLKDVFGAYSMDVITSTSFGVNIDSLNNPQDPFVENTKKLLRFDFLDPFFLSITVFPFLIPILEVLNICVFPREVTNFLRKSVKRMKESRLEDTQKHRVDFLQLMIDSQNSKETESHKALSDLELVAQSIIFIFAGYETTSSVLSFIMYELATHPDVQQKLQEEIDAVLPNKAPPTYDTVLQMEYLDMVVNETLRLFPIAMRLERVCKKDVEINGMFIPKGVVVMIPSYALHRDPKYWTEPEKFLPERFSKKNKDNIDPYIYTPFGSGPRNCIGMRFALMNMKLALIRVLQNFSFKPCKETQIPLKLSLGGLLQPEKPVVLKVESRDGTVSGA
The target of a further data set is T1, Cytochrome P450 2C8 (Homo sapiens, UniProt P10632).
T1 sequence (P10632 whole entry): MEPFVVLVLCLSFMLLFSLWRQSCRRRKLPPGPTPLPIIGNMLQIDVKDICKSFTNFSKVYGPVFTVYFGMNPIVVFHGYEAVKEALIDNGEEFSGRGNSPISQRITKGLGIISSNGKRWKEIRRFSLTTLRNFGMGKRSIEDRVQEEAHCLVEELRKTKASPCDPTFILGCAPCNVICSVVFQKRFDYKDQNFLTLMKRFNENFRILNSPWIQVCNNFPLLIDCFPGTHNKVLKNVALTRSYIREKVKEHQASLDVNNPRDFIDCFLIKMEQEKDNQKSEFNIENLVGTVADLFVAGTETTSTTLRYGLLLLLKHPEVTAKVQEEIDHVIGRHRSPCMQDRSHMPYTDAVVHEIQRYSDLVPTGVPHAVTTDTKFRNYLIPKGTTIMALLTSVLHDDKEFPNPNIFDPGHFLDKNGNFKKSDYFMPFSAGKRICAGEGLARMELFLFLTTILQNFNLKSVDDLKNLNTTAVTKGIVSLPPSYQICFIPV
Nature of the data set: Inhibition of CYP2C8 in human Liver microsomes after 5 mins by LC-MS/MS method.

For the next data set, the target named is Cytochrome P450 2C9 (Homo sapiens, UniProt P11712). Nature of the data set: Inhibition of CYP2C9 in human Liver microsomes after 5 mins by LC-MS/MS method.
Chain of Cytochrome P450 2C9 (P11712 whole entry): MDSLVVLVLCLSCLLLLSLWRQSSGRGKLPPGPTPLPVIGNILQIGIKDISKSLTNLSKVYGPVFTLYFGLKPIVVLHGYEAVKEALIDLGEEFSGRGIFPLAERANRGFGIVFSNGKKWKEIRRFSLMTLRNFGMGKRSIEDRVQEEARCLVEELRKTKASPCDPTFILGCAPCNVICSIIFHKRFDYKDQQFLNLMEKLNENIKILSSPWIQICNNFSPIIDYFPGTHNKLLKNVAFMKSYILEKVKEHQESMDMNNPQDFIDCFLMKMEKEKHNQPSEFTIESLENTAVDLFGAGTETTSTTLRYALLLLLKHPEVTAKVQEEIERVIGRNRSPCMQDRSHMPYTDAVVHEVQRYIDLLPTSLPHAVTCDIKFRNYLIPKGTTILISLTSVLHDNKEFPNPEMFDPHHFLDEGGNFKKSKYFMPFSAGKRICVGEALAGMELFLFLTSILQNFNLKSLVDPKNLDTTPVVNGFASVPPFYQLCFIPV
Data set [13] in a line: Efflux ratio of permeability from basolateral to apical side over apical to basolateral side in human Caco2 cells after 2 hrs by LC-MS/MS method. The note with it: Caco-2.

In the case of `O=C(Cn1cnc([N+](=O)[O-])n1)N1CCN(c2ccc(Cl)c(Cl)c2)CC1`, the inhibition in vivo at 15 mg/kg/day in the data set with Trypanosoma cruzi [1] was found to be 77%. In addition, the concentration for half-maximal inhibition (IC50) was 1.22 µM with Leishmania donovani; 0.169 µM in the data set with Trypanosoma cruzi [2]; 4.73 µM in [5]; 0.65 µM in data set [6]; 108 µM in the data set on L6; 7.97 µM in data set [9]. Moreover, the IC50 in [11] was determined as 4.48 µM. Also, the selectivity ratio in data set [3] (L6 cells) was 641; in [7] (L6 cells), 24; in data set [12] (L6 cells), 89. Also, the Activity in the data set on Trypanosoma cruzi [4] is 753 nmol/min/mg; in data set [8], 2320 nmol/min/mg; in the data set with Mus musculus it was “Non-toxic”. The “Ratio IC50” value in data set [10] amounted to 12.3.

For the compound `O=C(Cn1cnc([N+](=O)[O-])n1)N1CCN(Cc2ccc(Cl)c(Cl)c2)CC1`, the IC50 on Cytochrome P450 2C19 is greater than 20 µM; against Cytochrome P450 2D6, greater than 20 µM; in the data set on Leishmania donovani, 8.13 µM; with Trypanosoma cruzi [2], 0.298 µM; at Cytochrome P450 3A4 it was greater than 20 µM; against Cytochrome P450 2C8, greater than 20 µM. In addition, the concentration for half-maximal inhibition (IC50) in [5] is 3.59 µM; in data set [6], 0.58 µM; in the data set with L6, 59.9 µM; in [9], 4.13 µM; in data set [11] it was 0.231 µM; against Cytochrome P450 2C9, greater than 20 µM. Further, the selectivity ratio in data set [3] (l6) worked out at 201; in [7] (l6), 260; in data set [12] (l6) it was 7.36. For the same compound, the Activity was 745 nmol/min/mg with Trypanosoma cruzi [4] and 3730 nmol/min/mg in [8]. The “Ratio IC50” value in [10] was 7.2. Moreover, the efflux ratio at 2 h in [13] stood at 0.91.
